Reference: paper PMC2275130 (Nucleic Acids Research, 2008)

Tests used:
Assay type in all cases: biochemical
HIV-1 RT = HIV-1 RT (Human immunodeficiency virus type 1 group M subtype B, UniProt P04585); assay: HIV-1 RT counter screen
Method in brief: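 His-tagged p66/p51 heterodimeric wild-type RT, Ni-NTA purified, used at 10 nM. Reactions ran 37°C for 20 min, were stopped with ice-cold 5% TCA/0.5 mM pyrophosphate, filtered on GF-B and scintillation counted.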

HCV NS5BCΔ21 [1] = biological target: T1, HCV NS5BCΔ21 (Hepatitis C virus genotype 1b, UniProt P26663); assay: Gel-based incorporation assay; settings: highest concentration of wedelolactone (lane 5, 100 μM), poly rA/U12, 20 min
Method in brief: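 Stopped with 25 mM EDTA/0.5% SDS, then phenol-chloroform extracted and ethanol precipitated. Products were heated 90°C for 5 min, run on denaturing 6% polyacrylamide/7 M urea gel and imaged by phosphorimager.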

[2] = biological target: Klenow fragment of E. coli DNA polymerase I (Escherichia coli, UniProt P00582); assay: Klenow polymerase counter screen; settings: read-out: IC50 Klenow polymerase counter screen; poly rA/dT18, 10% DMSO
Method in brief: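 Exonuclease-deficient Klenow fragment from E. coli BL-21(DE3), purified by ammonium sulfate fractionation and Biorex-70, used at 10 nM. Ran 37°C for 20 min, TCA/pyrophosphate quench, GF-B filtration, scintillation counting.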

HCV NS5BCΔ21 [3] = biological target: T1, HCV NS5BCΔ21; assay: Determination of Ki and mode of inhibition; settings: towards template/primer (poly rA/U12 varied), UTP fixed 25 μM
Method in brief: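 Aliquots were taken at defined times, quenched in 5% TCA/0.5 mM pyrophosphate, and counted by GF-B filter binding. Ki and mode came from Dixon and Cornish-Bowden plots. Each run was done at least twice; values average at least triplicates.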

HCV NS5BCΔ21 [4] = biological target: T1, HCV NS5BCΔ21; assay: NS5B RdRp assay; settings: NS5B inhibition (IC50 μM), poly rA/U12, 25 μM UTP, 0.5 mM MnCl2, 10% DMSO, 1 h at 30°C
Method in brief: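 NS5BCΔ21 (300–500 ng) and poly rA/U12 (0.5 μM) sat 5 min on ice before NTPs were added. Reactions ran 1 h at 30°C, then TCA quench and GF-B counting. IC50s were read from curves relative to DMSO control, from at least two independent runs.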

With `COc1cc(O)c2c(c1)oc(=O)c1c3cc(O)c(O)cc3oc21` [Wedelolactone, 7-methoxy-5,11,12-trihydroxy-coumestan] the IC50 (HIV-1 RT) was greater than 250 µM, the “extension product formation (gel)” value (HCV NS5BCΔ21 [1]) was “no detectable extension product” and the IC50 [2] was greater than 700 µM. It also gave a Ki (HCV NS5BCΔ21 [3]; Ki competitive) of 11.2 µM, a Ki uncompetitive (HCV NS5BCΔ21 [3]) of 43 µM and an IC50 (HCV NS5BCΔ21 [4]) of 36.1 µM.
